Assay outcomes as filed in PubChem BioAssay.
PfGluPho inh – PfG6PD (Plasmodium falciparum) enzyme inhibition | PfGluPho enzyme, NADPH resazurin-diaphorase fluorescence | AID 504690 | 350,000 compounds, 0.78% hits | inhibition, % at 20 µM;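 active = inhibition reaching at least a set limit at 20 µM in the primary screen, cut at about 59% in these data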;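 note: 0% = DMSO wells with substrate and 100% = DMSO wells lacking glucose-6-phosphate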
APJ antagonist – blocks the human apelin receptor APJ | inhibition, % at 20 µM | P35414 | 330,000 compounds, 0.32% hits | CHO-K1 APJ beta-arrestin complementation, luminescence;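 active = inhibition above about 40% at 20 µM, limit read from the data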;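 note: cells challenged with 10 nM apelin-13 agonist together with compound; plate controls were apelin-13 plus DMSO wells for no effect and DMSO wells lacking apelin-13 for full effect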
Beta2AR agonist – human beta-2 adrenergic receptor agonism by FAP | Am2.2-beta2AR cells, FAP receptor internalization, flow cytometry | response, % (test concentration not listed) | 340,000 compounds, 0.43% hits | AID 504454;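 active = response above a set limit, near 3 SD of response in nonfluorescent compounds, cut at about 42% in these data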
Target sequence (P07550 whole entry, looked up): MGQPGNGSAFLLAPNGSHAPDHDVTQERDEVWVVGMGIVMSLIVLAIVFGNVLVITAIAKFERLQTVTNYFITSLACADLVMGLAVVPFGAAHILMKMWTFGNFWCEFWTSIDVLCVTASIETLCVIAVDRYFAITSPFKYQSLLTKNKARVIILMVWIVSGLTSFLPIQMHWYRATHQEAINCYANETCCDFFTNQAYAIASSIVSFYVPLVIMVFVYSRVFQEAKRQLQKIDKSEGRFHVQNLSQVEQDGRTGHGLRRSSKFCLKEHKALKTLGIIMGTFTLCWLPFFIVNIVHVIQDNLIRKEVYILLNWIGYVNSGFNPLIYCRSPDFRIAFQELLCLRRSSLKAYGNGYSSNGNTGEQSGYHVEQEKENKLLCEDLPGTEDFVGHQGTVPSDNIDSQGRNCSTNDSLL
CCR6 antag – antagonists of human CCR6 receptor. CHO-K1 CCR6 PathHunter beta-arrestin, luminescence, CCL20-stimulated. inhibition, % at 20 µM. 340,000 compounds, 0.49% hits. AID 493098;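 active = compounds whose inhibition of the agonist-driven luminescence signal at 20 µM reaches about 50%, limit read from the data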;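 note: cells stimulated with CCL20 at 14 nM final; plate controls were DMSO with CCL20 for no effect and DMSO without agonist for full effect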
APJ ag – agonists of human APJ apelin receptor | activation, % at 20 µM | 330,000 compounds, 0.11% hits | CHO-K1 APJ PathHunter beta-arrestin, luminescence; 0% DMSO wells, 100% apelin | AID 2520 | P35414;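 active = activation more than six SD over the plate average, tested at 20 µM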;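 note: 0% = DMSO alone and 100% = apelin-13 at 10 nM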
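Assay system: CHO-K1 APJ beta-arrestin complementation cell line / Compound: single test compound dose, 20 µM final, 1% DMSO / Times: overnight seeding, 90 min compound at 25 °C, 1 h detection / Technique: beta-gal luminescence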
CXCR6 block – inhibitors of human CXCR6 receptor; 360,000 compounds, 0.36% hits; O00574; AID 602244; inhibition, % at 20 µM; CHO-K1 PathHunter CXCR6 beta-arrestin, luminescence; in the data active = inhibition above about 34%, passing the limit was not always enough;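 note: antagonist mode with CXCL16 agonist at 10 nM final; 0% = 10 nM CXCL16 with DMSO and 100% = unstimulated wells without agonist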
B2AR ag CP1 – agonists of human beta-2 adrenergic receptor; Am2.2-beta2AR cells, FAP surface receptor, flow cytometry; stronger effect = lower value; shares compounds with Beta2AR agonist; 1,100 compounds, 25% hits; percent response (surface receptor), % at 10 µM; AID 540358;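 active = surface receptor percent response at or below 58%, roughly 3 SD from nonfluorescent compounds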
FAP fluor counter – fluorescence artifact in beta-2AR agonist FAP counterscreen. shares compounds with Beta2AR agonist. Am2.2 cells, FAP fluorogen flow cytometry; stronger effect = lower value. calls only at 10 µM. 1,100 tested, under 10 active;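 active = percent response below a set limit in fluorescence channel 1 and below 50% in channel 8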
Starred values were filed as active, the others as inactive; i = inactive; x = no result shown. Most compounds without a hit are left out; they make up all but 1.7% or so of the library.

SMILES	PfGluPho inh	APJ antagonist	Beta2AR agonist	CCR6 antag	APJ ag	CXCR6 block	B2AR ag CP1	FAP fluor counter
COc1ccc(NS(=O)(=O)c2cc(NC(=O)c3nc4nc(C)cc(C)n4n3)ccc2C)cc1	-9.8	-3.5	-1.9	14.6	-1.2	6.9	133.2	i
CCOC(=O)CSc1ccc(-c2nc3ccccc3[nH]2)cn1	3.7	-9.0	45.5*	-18.4	11.3	-7.4	107.2	i
CN(c1cccc2cccnc12)S(=O)(=O)c1ccccc1	18.9	-6.5	-2.1	11.6	-5.4	-4.4	102.5	i
O=c1[nH]c2ccccc2cc1CN(Cc1cccnc1)S(=O)(=O)c1ccc([N+](=O)[O-])cc1	11.1	-22.6	-18.1	-15.9	32.0	-23.0	150.7	i
CCN1CCN(c2ccc(NC(=O)c3ccc([N+](=O)[O-])o3)cc2Cl)CC1	35.7	x	62.7*	-7.1	x	-4.7	13.5*	i
Cc1cccc(OCc2nnc(-c3ccc(F)cc3)o2)c1	14.8	19.4	6.7	8.8	-2.0	6.0	97.3	i
O=C1C(=Cc2ccc(Cl)cc2)Cc2ccccc21	x	x	x	x	x	1.7	x	x
O=C(NC(=S)/C(=C1\CCCCCN1)[N+](=O)[O-])c1ccccc1	38.1	6.6	-14.2	5.8	-3.5	5.3	x	x
Cc1cc(C)c(S(=O)(=O)NCCc2cc3ccc(C)c(C)c3[nH]c2=O)c(C)c1	-13.4	-13.4	10.7	10.9	-3.1	0.8	x	x
CCN(CC)Cc1c(O)ccc2c1O/C(=C\C=C\c1ccccc1)C2=O	22.9	20.1	28.5	37.1	-4.5	20.4	x	x
Cc1cc(C)c(NC(=O)Nc2ccc3c(c2)OCO3)c(C)c1	-15.9	-8.5	4.8	12.7	-4.3	7.6	x	x
CCCCN(CCCC)c1nc2ccccc2nc1NS(=O)(=O)c1ccc(NC(C)=O)cc1	2.2	1.2	118.7*	-5.4	-3.6	1.6	27.6*	i
CCN1/C(=C\C(=S)Nc2ccccc2)Sc2ccccc21	58.5	18.8	6.2	17.6	-3.0	1.1	x	x
CCCCn1c(=N)n(CC(O)COc2cccc(C)c2)c2ccccc21 (stereo unspecified)	-5.3	1.8	45.7*	-1.1	3.8	-7.4	85.8	i
CCOC(=O)Cn1nnnc1CN(Cc1ccc(OC)cc1)Cc1cc2cc(CC)ccc2[nH]c1=O	5.3	6.1	85.9*	0.2	3.9	3.8	102.7	i
c1ccc(OCCCCn2cnc3ccccc32)cc1	1.8	-27.4	44.8*	11.2	1.7	3.5	100.4	i
CN(c1ccccc1C(=O)O)S(=O)(=O)c1ccc2[nH]c(=O)[nH]c2c1	3.4	13.4	-8.1	5.7	-1.4	-6.7	x	x
O=C(Nc1ccc(N2CCCC2)cc1)c1cc(Cl)ccc1Cl	24.1	-0.7	73.2*	10.0	-3.7	-1.6	96.6	i
CCc1cccc2c1NC1(CCCC1)CC2C (stereo unspecified)	11.8	14.9	3.0	9.0	-8.6	0.9	105.6	i
COc1cc(CNCCc2ccc(S(N)(=O)=O)cc2)ccc1OCc1ccc(Cl)cc1	13.7	13.7	54.6*	18.9	8.9	-7.7	93.0	i
Cc1cccc(C)c1NC(=O)C(c1ccccc1)N1CCOCC1 (stereo unspecified)	-8.2	8.1	0.5	12.8	-6.0	0.1	x	x
COc1ccc(-c2onc(C)c2-c2ccc(C(=O)OC(C)C)o2)c(O)c1	11.9	3.1	3.6	3.0	0.1	-13.2	117.6	i
CCn1c2ccccc2c2cc(CNCc3ccc(OC)cc3OC)ccc21	2.5	-18.0	50.8*	-7.5	-0.6	2.7	75.9	i
COc1ccccc1C(=O)Nc1cc(Cl)ccc1O	34.9	-9.8	-6.9	-15.5	-3.6	3.2	x	x
O=C(CSCc1ccc(Cl)cc1Cl)Nc1nccs1	23.3	9.5	53.9*	5.7	-3.8	-3.3	94.2	i
SMILES	PfGluPho inh	APJ antagonist	Beta2AR agonist	CCR6 antag	APJ ag	CXCR6 block	B2AR ag CP1	FAP fluor counter
O=C(CCNS(=O)(=O)c1ccc(OC(F)(F)F)cc1)NC1CC1	-1.3	2.2	0.5	10.4	1.2	-1.9	x	x
O=c1[nH]c2ccccc2cc1CN(Cc1cccnc1)S(=O)(=O)c1ccc(Cl)cc1	19.7	-25.9	-9.0	5.9	1.5	2.2	153.2	i
CC(=O)c1ccc(OCc2cc(C(=O)N(C)CCOc3ccc(C)cc3)no2)cc1	4.3	-5.4	86.5*	13.7	3.5	-14.6	20.0*	i
Nc1c(C(=O)CSc2ncccn2)c(=O)[nH]c(=O)n1C1CC1	40.0	0.0	-3.0	-3.0	-2.2	-1.5	x	x
COc1ccc(NC(=O)N/C=C/c2ccccc2)cc1	-0.3	0.3	-1.5	11.6	1.2	-8.0	x	x
CN1CCN(c2c(/C=N/O)c3ccccc3n2C)CC1	5.2	5.6	11.6	5.0	-4.1	-7.2	x	x
NC(=O)c1ncn([C@@H]2O[C@H](CNCc3cc(Cl)ccc3OCc3ccc(Cl)cc3)[C@@H](O)[C@H]2O)n1	25.4	x	11.7	2.3	x	3.9	x	x
CC(C)[C@H](NC(=O)[C@@H]1CSC2c3ccccc3C(=O)N21)C(=O)N1CCCCC1 (stereo partly specified)	19.4	23.9	-4.5	-2.5	1.1	5.3	x	x
O=C(CSc1nc2ccccc2c(=O)n1-c1ccc(F)cc1F)c1c[nH]c2ccccc12	-0.8	-1.4	45.1*	0.8	-3.4	-1.8	112.3	i
COC(=O)C[C@H]1c2cc(F)ccc2S(=O)(=O)N1C(C)C	6.3	18.0	6.0	7.7	-7.0	-3.7	x	x
O=C(OCc1c(-c2ccccc2)ncc2ccccc12)c1ccc(Cl)cc1Cl	7.3	5.8	1.1	27.6	-1.1	4.6	x	x
Cc1cccc2sc(NC(=O)CN(C)S(=O)(=O)c3cccs3)nc12	-0.2	-0.9	0.6	-0.3	-7.5	-1.4	x	x
O=C1C(Cl)=C(NCCCO)C(=O)c2ccccc21	-98.8	-32.8	1.9	8.8	1.0	-4.5	x	x
Cc1ccc(C)c(NC(=O)C(c2ccccc2)N2CCOCC2)c1 (stereo unspecified)	-5.4	17.3	-6.1	6.7	-4.1	9.1	103.7	i
O=C(NCC(c1cccs1)N1CCOCC1)c1ccccc1NS(=O)(=O)c1ccc(Cl)c([N+](=O)[O-])c1 (stereo unspecified)	-29.4	3.6	63.3*	7.7	-1.4	-7.8	93.8	i
OC(c1cc(C(F)(F)F)nc2c(C(F)(F)F)cccc12)C1CCCCN1 (stereo unspecified)	-4.7	-18.5	35.7	-0.2	13.2	-12.7	98.8	i
